# Test results published in PMC4424118 (Nature structural & molecular biology, 2015).
# Legend:
# Assay type in all cases: cell-based
# [1] = molecular target: neuromedin B receptor (NMBR; also known as the BB1 bombesin receptor) (Homo sapiens, UniProt P28336); assay: TANGO β-arrestin recruitment assay, NMBR
# [2] = molecular target: neuromedin B receptor (NMBR; BB1) (Homo sapiens, UniProt P28336); assay: calcium-release; conditions: BB1-expressing cells
# BB3 bombesin receptor = molecular target: T1, BB3 bombesin receptor (Homo sapiens, UniProt P32247); assay: calcium mobilization assay, BB3-expressing cells
# T1 sequence (P32247 1-399): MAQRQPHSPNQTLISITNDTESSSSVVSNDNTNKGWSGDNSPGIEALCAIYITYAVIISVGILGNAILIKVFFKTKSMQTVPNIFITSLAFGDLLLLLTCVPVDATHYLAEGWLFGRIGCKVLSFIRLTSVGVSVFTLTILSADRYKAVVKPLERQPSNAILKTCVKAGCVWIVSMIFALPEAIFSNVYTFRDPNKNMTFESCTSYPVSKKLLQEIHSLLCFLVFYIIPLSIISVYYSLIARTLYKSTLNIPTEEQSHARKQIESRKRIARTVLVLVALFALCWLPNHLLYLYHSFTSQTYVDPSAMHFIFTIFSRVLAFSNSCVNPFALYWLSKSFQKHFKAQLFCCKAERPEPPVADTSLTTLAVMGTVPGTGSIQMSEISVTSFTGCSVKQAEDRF
# Procedure, shortened: (§1)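 Cells were plated at 15,000/well on poly-L-lysine in DMEM with 500 ug/ml G-418 and 1% dialyzed FBS, then held overnight. Loading was with FLIPR Calcium 4 dye in HBSS/2.5 mM probenecid/20 mM HEPES, pH 7.4–7.8, for 45 min at 37°C plus 15 min at RT. Compounds (10 mM DMSO stocks) ran as 16-point 3-fold dilutions, final 10 μM–0.003 nM. Fluorescence was read 10 s before and 120 s after addition.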
# [3] = molecular target: BB2 bombesin receptor (GRPR) (Homo sapiens, UniProt P30550); assay: TANGO β-arrestin recruitment assay, BB2
# BB2 bombesin receptor = BB2 bombesin receptor (Homo sapiens, UniProt P30550); assay: calcium mobilization assay, BB2-expressing cells
# Procedure, shortened: as §1
# BB2 bombesin receptor (GRPR), sequence (P30550 whole entry): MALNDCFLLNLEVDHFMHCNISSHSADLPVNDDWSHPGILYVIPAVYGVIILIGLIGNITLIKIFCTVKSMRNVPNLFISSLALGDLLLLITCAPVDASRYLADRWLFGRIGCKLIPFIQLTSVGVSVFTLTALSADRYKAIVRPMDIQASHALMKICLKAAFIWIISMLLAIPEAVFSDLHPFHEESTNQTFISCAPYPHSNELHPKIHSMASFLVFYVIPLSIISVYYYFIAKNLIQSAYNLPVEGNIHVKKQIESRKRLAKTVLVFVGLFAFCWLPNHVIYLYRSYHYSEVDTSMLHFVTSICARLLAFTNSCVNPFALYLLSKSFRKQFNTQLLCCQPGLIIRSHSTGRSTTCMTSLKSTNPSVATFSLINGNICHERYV
# BB2 bombesin receptor, sequence (P30550 whole entry): as above
# neuromedin B receptor (NMBR; BB1), sequence (P28336 whole entry): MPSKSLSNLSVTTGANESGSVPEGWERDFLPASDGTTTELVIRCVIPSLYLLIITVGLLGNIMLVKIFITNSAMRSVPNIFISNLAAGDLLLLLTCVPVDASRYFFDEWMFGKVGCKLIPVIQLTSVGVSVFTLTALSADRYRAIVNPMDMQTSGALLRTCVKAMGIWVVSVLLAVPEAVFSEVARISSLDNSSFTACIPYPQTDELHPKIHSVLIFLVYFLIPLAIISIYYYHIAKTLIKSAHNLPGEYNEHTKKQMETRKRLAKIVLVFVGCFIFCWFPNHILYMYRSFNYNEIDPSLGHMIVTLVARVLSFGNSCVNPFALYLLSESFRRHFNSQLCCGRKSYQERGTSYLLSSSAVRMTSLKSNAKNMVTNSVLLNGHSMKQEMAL
# UniProt P28336, sequence (P28336 whole entry): as above
compound,measurement,setting,value
"CC(C)(C)NC(=O)[C@@H]1C[C@@H]2CCCC[C@@H]2CN1C[C@@H](O)[C@H](Cc1ccccc1)NC(=O)[C@H](CC(N)=O)NC(=O)c1ccc2ccccc2n1 [Saquinavir, saquinavir]",response of BB1 in the TANGO assay,[1],insensitive
same,calcium mobilization response,[2],did not stimulate a response
same,calcium mobilization response,BB3 bombesin receptor,did stimulate a response
same,response of BB2 in the TANGO assay,[3],insensitive
same,calcium mobilization response,BB2 bombesin receptor,did not stimulate a response
